Six compounds from ChEMBL document CHEMBL1153905, “Functionalized 3-benzylidene-indolin-2-ones: inducers of NAD(P)H-quinone oxidoreductase 1 (NQO1) with antiproliferative activity” (Bioorg Med Chem, 2009) can be followed below.

A short description of data set [1]: Cytotoxicity against mouse Hepa-1c1c7 cells after 48 hrs by MTT assay. Conditions: hepa-1c1c7, 48 h. Type of data set: cell-based. In a few lines: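 Murine hepatoma cells in α-MEM with 10% heat- and charcoal-treated fetal calf serum, passages 6–17; MTT read-out as for the cancer lines but with 48 h compound exposure. Highest concentration tested 25 µM. IC50 from survival-versus-concentration curve; mean and SD, n = 3.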

Data set [2] addresses NAD(P)H dehydrogenase [quinone] 1 (Mus musculus) (UniProt Q64669). The experiment in a line: Induction of NQO1 activity in mouse Hepa-1c1c7 cells assessed as induction ratio at 10 uM after 48 hrs by MTT assay relative to control. The class given is cell-based. The procedure, abridged: (§1)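 Hepa1c1c7 cells, 10,000 per well, 24 h, were then treated 48 h (DMSO ≤0.5%). Digitonin/EDTA lysates were assayed for menadione-dependent MTT-formazan formation using a G6P/G6PDH NADPH-generating mix with FAD at pH 7.4. The reaction ran 5 min, was stopped with dicoumarol, and read at A590. Degree of induction = (A test − blank)/(A control − blank). Ratios were read off the induction–concentration plot at the EROD test concentration.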

Data set [3] deals with T1, CYP1A1 (Mus musculus, UniProt P00184).
T1 sequence (P00184 whole entry): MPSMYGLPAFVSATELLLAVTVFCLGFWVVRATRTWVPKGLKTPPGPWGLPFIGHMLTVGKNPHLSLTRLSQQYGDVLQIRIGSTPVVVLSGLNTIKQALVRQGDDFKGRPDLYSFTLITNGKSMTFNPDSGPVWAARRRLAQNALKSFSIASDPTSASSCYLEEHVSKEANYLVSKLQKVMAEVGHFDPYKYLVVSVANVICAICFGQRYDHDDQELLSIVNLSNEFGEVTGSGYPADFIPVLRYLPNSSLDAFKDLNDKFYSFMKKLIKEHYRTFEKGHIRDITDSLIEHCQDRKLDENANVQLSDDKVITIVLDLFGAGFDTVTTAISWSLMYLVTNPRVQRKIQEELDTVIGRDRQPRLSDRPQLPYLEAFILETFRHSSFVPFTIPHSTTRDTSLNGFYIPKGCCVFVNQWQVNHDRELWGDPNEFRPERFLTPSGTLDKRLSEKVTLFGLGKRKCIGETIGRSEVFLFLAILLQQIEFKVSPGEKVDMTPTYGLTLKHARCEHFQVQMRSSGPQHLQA
The experiment in a line: Induction of CYP1A1 activity in mouse Hepa-1c1c7 cells assessed as induction ratio at 10 uM after 48 hrs by EROD assay relative to control. Type of data set: ADME, cell-based. In a few lines:
(§2)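 About 10,000 Hepa1c1c7 cells/well cultured 24 h, then compound (0.5% DMSO final) for 48 h, at roughly 4 × the concentration doubling NQO1 activity. After PBS wash, cells given 5 µM 7-ethoxyresorufin plus 2 mM salicylamide, 37 °C, 40 min; resorufin fluorescence ex 530/em 590 nm, corrected for compound fluorescence. Ratio = (treated − blank)/(DMSO control − blank); mean ± SD, n = 3.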

Data set [4] relates to HCT-116. Briefly: Antiproliferative activity against human HCT116 cells after 72 hrs by MTT assay. Type of data set: functional, cell-based. Conditions: HCT-116, 72 h. In a few lines:
(§3)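 Cells seeded at 10,000 (MCF7), 4000 (HCT116) or 5000 (CCL186) per well and grown 24 h; MCF7 and CCL186 in EMEM with pyruvate, glutamine, 10% FBS; HCT116 in McCoy's 5A with 10% FBS. Compounds from DMSO stocks (≤1% DMSO final), 72 h exposure; MTT 0.5 mg/ml for 3 h, formazan in DMSO read at 590 nm. IC50 from sigmoidal survival curve, three separate occasions.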
On the technique in general: Tetrazolium dyes change colour on reduction, which living cells bring about.

Data set [5] can be described thus: Antiproliferative activity against human CCL186 cells after 72 hrs by MTT assay. Type of data set: cell-based. The settings on record: CCL186, 72 h. In a few lines: as §3
In data set [6] the test system is HCT-116. The experiment in a line: Cell cycle arrest in human HCT116 cells released from G1 block assessed as accumulation at S phase at 15 uM after 24 hrs by flow cytometry. Type of data set: functional. Background: A flow cytometer gives signals particle by particle.
The test system of data set [7] is MCF7. The experiment in a line: Selectivity ratio of IC50 for human CCL186 cells to IC50 for human MCF7 cells. In a few lines: (§4)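 MTT assay. MCF7 and CCL186 cells were grown in EMEM/10% FBS, HCT116 in McCoy's 5A/10% FBS. Seeding was 10,000 (MCF7), 4000 (HCT116) and 5000 (CCL186) cells per well, 24 h. Compound exposure was 72 h, DMSO ≤1% final. MTT 0.5 mg/ml for 3 h, formazan dissolved in DMSO, A590. IC50 came from sigmoidal survival curves, with 3 separate occasions per concentration. Ratio = IC50 CCL186 / IC50 of the cancer line.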

The subject of data set [8] is HCT-116. Briefly: Cell cycle arrest in human HCT116 cells released from G2 block assessed as accumulation at S phase at 15 uM after 24 hrs by flow cytometry. The class given is functional.
The subject of data set [9] is HCT-116. Briefly: Cell cycle arrest in human HCT116 cells released from G2 block assessed as accumulation at sub G1 phase at 15 uM after 24 hrs by flow cytometry. Type of data set: functional.
In data set [10] the test system is HCT-116. The experiment in a line: Cell cycle arrest in human HCT116 cells released from G1 block assessed as accumulation at sub G1 phase at 15 uM after 24 hrs by flow cytometry. Type of data set: functional.
The nature of data set [11]: Selectivity ratio of IC50 for human CCL186 cells to IC50 for human HCT116 cells. Type of data set: ADME, cell-based, HCT-116. Conditions: CCL186 cells and HCT116 cells, read-out: Ratio IC50. The procedure, abridged: as §4
Data set [12] addresses NAD(P)H dehydrogenase [quinone] 1 (Mus musculus) (UniProt Q64669). Briefly: Induction of NQO1 activity in mouse Hepa-1c1c7 cells assessed as induction ratio at 0.05 uM after 48 hrs by MTT assay relative to control. The class given is cell-based. The procedure, abridged:
as §1

In data set [13] the test system is MCF7. The experiment in a line: Antiproliferative activity against human MCF7 cells after 72 hrs by MTT assay. Type of data set: functional, cell-based. Conditions: MCF7, 72 h. In a few lines:
as §3

The subject of data set [14] is HCT-116. Briefly: Cell cycle arrest in human HCT116 cells released from G1 block assessed as accumulation at G1 phase at 15 uM after 24 hrs by flow cytometry. The class given is functional.
Data set [15] concerns the target T1, CYP1A1. The experiment in a line: Induction of CYP1A1 activity in mouse Hepa-1c1c7 cells assessed as induction ratio at 0.05 uM after 48 hrs by EROD assay relative to control. The class given is ADME, cell-based. In a few lines:
as §2

The test system of data set [16] is HCT-116. Briefly: Cell cycle arrest in human HCT116 cells released from G2 block assessed as accumulation at G2/M phase at 15 uM after 24 hrs by flow cytometry. The class given is functional.
The subject of data set [17] is HCT-116. The experiment in a line: Cell cycle arrest in human HCT116 cells released from G2 block assessed as accumulation at G1 phase at 15 uM after 24 hrs by flow cytometry. The class given is functional.
The subject of data set [18] is HCT-116. The experiment in a line: Cell cycle arrest in human HCT116 cells released from G1 block assessed as accumulation at G2/M phase at 15 uM after 24 hrs by flow cytometry. Type of data set: functional.
Data set [19] concerns HCT-116. The experiment in a line: Cell cycle arrest in human HCT116 cells released from G2 block assessed as accumulation at sub G1 phase at 5 uM after 24 hrs by flow cytometry. The class given is functional.
In data set [20] the test system is HCT-116. Briefly: Cell cycle arrest in human HCT116 cells released from G2 block assessed as accumulation at G2/M phase at 5 uM after 24 hrs by flow cytometry. Type of data set: functional.
Data set [21] concerns HCT-116. The experiment in a line: Cell cycle arrest in human HCT116 cells released from G1 block assessed as accumulation at S phase at 5 uM after 24 hrs by flow cytometry. The class given is functional.
Data set [22] relates to HCT-116. Briefly: Cell cycle arrest in human HCT116 cells released from G2 block assessed as accumulation at S phase at 5 uM after 24 hrs by flow cytometry. The class given is functional.
Data set [23] relates to HCT-116. Briefly: Cell cycle arrest in human HCT116 cells released from G1 block assessed as accumulation at G2/M phase at 5 uM after 24 hrs by flow cytometry. The class given is functional.
The subject of data set [24] is HCT-116. The experiment in a line: Cell cycle arrest in human HCT116 cells released from G2 block assessed as accumulation at G1 phase at 5 uM after 24 hrs by flow cytometry. Type of data set: functional.
Data set [25] relates to HCT-116. Briefly: Cell cycle arrest in human HCT116 cells released from G1 block assessed as accumulation at sub G1 phase at 5 uM after 24 hrs by flow cytometry. Type of data set: functional.
Data set [26] relates to HCT-116. Briefly: Cell cycle arrest in human HCT116 cells released from G1 block assessed as accumulation at G1 phase at 5 uM after 24 hrs by flow cytometry. The class given is functional.
The target of data set [27] is T1, CYP1A1. Briefly: Induction of CYP1A1 activity in mouse Hepa-1c1c7 cells assessed as induction ratio at 0.1 uM after 48 hrs by EROD assay relative to control. The class given is ADME, cell-based. In a few lines: as §2
Data set [28] addresses NAD(P)H dehydrogenase [quinone] 1 (Mus musculus) (UniProt Q64669). The experiment in a line: Induction of NQO1 activity in mouse Hepa-1c1c7 cells assessed as induction ratio at 0.1 uM after 48 hrs by MTT assay relative to control. The class given is cell-based. In a few lines:
as §1

NAD(P)H dehydrogenase [quinone] 1 (Mus musculus), sequence (Q64669 whole entry): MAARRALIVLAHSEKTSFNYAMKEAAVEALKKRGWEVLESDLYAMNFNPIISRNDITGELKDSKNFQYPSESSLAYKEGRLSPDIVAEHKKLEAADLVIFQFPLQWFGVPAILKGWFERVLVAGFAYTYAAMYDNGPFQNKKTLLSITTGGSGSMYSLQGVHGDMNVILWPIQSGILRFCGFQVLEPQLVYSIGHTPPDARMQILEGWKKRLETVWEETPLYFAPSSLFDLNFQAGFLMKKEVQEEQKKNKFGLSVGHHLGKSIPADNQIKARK

By IC50 is commonly meant the concentration at which inhibition is half-maximal. Low values mean greater potency in that assay, high ones weaker potency in that assay. Usually fold induction stands for the signal under treatment as a multiple of the control signal. Compound `O=C1Nc2ccccc2/C1=C\c1cc(O)ccc1O` registered an IC50 in data set [1] of more than 25 µM. Also, the Ratio in [2] came to 7.69. The fold induction at 48 h, 10 µM on CYP1A1 [3] worked out at 2.87.
As to `O=C1Nc2cc(Cl)ccc2/C1=C\c1cccc(C(F)(F)F)c1`, the IC50 worked out at 3.8 µM in the data set on HCT-116 [4], 6.6 µM in [5], 1.1 µM in data set [1] and 7.5 µM in the data set on MCF7 [13]. Also, the Activity worked out at 7.1% with HCT-116 [6]; 8.05% with HCT-116 [8]; 10.62% in the data set on HCT-116 [9]; 12.39% in the data set with HCT-116 [10]; 65.55% with HCT-116 [14]; 28.39% in the data set with HCT-116 [16]. The values for the Activity in the data set with HCT-116 [17] and in the data set on HCT-116 [18] were 53.47% and 15.13%, respectively. Besides, the “Ratio IC50” value in the data set on MCF7 [7] turned out to be 1.7. In addition, in data set [11], the selectivity ratio amounted to 0.9. Further, the Ratio in data set [12] was 5.2. Further, the fold induction at 48 h, 0.05 µM at CYP1A1 [15] came out at 2.4.
In the case of `O=C1Nc2ccccc2/C1=C\c1ccc(Cl)cc1Cl`, 10.6 µM corresponded to half-maximal inhibition in data set [1] (IC50). The Ratio in data set [2] came to 4.24. The fold induction at 48 h, 10 µM at CYP1A1 [3] is 1.21.
As to `COc1ccc(/C=C2/C(=O)Nc3ccccc32)c(OC)c1`, the Activity in the data set with HCT-116 [19] was found to be 12.49%; with HCT-116 [20], 39.43%; in the data set on HCT-116 [21] it was 12.37%; in the data set with HCT-116 [22], 13.43%; with HCT-116 [23] it was 58.82%; in the data set on HCT-116 [24], 34.66%. Also, the Activity is 2.64% in the data set with HCT-116 [25] and 26.14% in the data set with HCT-116 [26]. For the same compound, the 50% inhibitory concentration (IC50) in the data set on HCT-116 [4] was found to be 8.8 µM; in [5], 5.8 µM; in [1] it was 11.1 µM; in the data set with MCF7 [13], 3.3 µM. Further, in the data set on MCF7 [7], the “Ratio IC50” value was found to be 0.7. Also, the selectivity ratio in [11] was found to be 1.8.
As for `O=C1Nc2ccccc2/C1=C\c1ccc(C(F)(F)F)cc1`, the IC50 in [1] was 12 µM. Also, the fold induction at 48 h, 0.1 µM at CYP1A1 [27] stood at 1.22. Besides, the Ratio in [28] came out at 2.74.
The like results for `O=C1Nc2ccccc2/C1=C\c1cccc(C(F)(F)F)c1` were, in that order, 3.9 µM, 1.4 and 3.85.
